Structures are written as SMILES. The source made the active and inactive calls. The rule behind the calls is not given here.

One data set has as its target Cytochrome P450 2D6 (Homo sapiens, UniProt P10635). Kind of data set: Inhibition of CYP2D6 (unknown origin). The data set is classed as ADME.
A short description of data set [1]: Oral bioavailability in rat at 2 mg/kg. The data set is classed as ADME, organism-based. The note with it: in vivo.
Data set [2] in a line: Drug metabolism in human liver microsomes assessed as O-demethylated metabolite formation. The data set is classed as ADME, Microsome.
The nature of data set [3]: Cmax in Sprague-Dawley rat at 1.5 mg/kg, po administered as single dose measured at 6 hrs. Also noted: route oral, time 6 hrs, dose 1.5 mg/kg. The note with it: in vivo. Type of data set: ADME, organism-based.
Data set [4] is described as follows: Drug metabolism in monkey liver microsomes assessed as O-demethylated metabolite formation. The data set is classed as ADME, Macaca mulatta, Microsome. The conditions noted are these: rhesus monkey. (Liver microsomes are a subcellular fraction often used to study metabolism.)
Data set [5] can be described thus: Cmax in dog at 1 mg/kg, po or 0.5 mg/kg, iv. Type of data set: ADME, organism-based, Canis lupus familiaris. Details: dose 1 mg/kg. The note with it: in vivo. The essentials: (§1)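 Single-dose PK at 1 mg/kg po and 0.5 mg/kg iv. Mouse clearance is from blood; dog and rhesus clearance is from plasma. Mouse vehicle, both routes: DMSO:PEG400:water (5:40:55, v/v/v). Dog and monkey iv vehicle: PEG200:12%HPCD:water (30:12:58 v/v/v). Dog and monkey po vehicle: Imwitor:Tween (1:1 w/w).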

The species named for another data set is Rattus norvegicus. The note with it: Sprague-Dawley, dose 5-15 mg/kg.
A short description of data set [6]: Cmax in C57BL/6J mouse at 1 mg/kg, po or 0.5 mg/kg, iv. The data set is classed as ADME, organism-based. Also noted: dose 1 mg/kg. The conditions noted are these: in vivo. Put shortly: as §1
A short description of data set [7]: Drug recovery in fasted bile-duct cannulated Sprague-Dawley rat urine assessed as metabolically unchanged parent compound at 5 mg/kg, po using [3H]-labeled compound measured after 48 hrs. The data set is classed as ADME, organism-based. The note with it: in vivo.
Data set [8] in a line: Toxicity in Sprague-Dawley rat assessed as change in hemoglobin levels at 15 mg/kg, po QD administered for 4 weeks and measured post last dose. The data set is classed as organism-based. The conditions noted are these: in vivo, 672 h.

Sequence of Cytochrome P450 2D6 (P10635 whole entry): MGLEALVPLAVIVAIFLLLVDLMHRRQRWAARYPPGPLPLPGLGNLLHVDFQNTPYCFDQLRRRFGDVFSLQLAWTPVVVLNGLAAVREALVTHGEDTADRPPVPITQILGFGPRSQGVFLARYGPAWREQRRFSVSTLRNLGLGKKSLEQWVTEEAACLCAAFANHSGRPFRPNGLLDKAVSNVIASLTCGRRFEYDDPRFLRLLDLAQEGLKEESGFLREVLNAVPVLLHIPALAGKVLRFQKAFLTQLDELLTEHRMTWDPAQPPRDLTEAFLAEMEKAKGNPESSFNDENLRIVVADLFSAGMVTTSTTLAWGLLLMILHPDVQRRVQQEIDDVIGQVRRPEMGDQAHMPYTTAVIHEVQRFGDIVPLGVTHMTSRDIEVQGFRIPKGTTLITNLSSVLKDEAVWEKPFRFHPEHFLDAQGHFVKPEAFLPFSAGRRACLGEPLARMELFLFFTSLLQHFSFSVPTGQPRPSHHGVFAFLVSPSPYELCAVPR

What is called IC50 is the concentration that gives 50% inhibition. As usually defined, the bioavailability is dose-corrected exposure relative to a reference, in per cent. The term Cmax denotes the peak of the concentration-time curve. With `COc1ccc(C(NC(=O)c2cnc(-c3cccnn3)nc2O)c2ccc(OC)cc2)cc1`, the IC50 against Cytochrome P450 2D6 is over 60 µM. In data set [1], the bioavailability was determined as 36%. The Drug metabolism entry in data set [2] and in [4] was “Metabolite_Detected” in each case. Besides, the results for the Cmax in data set [3], in data set [5] and in data set [6] were 6.8 µM, 18 µM and 8.4 µM, respectively. Also, the inhibition result in the data set listed under Rattus norvegicus was “Active”. Further, the Drug recovery in data set [7] is under 10%. Further, the Activity in [8] was 7.6 g/dL.
